High-throughput results from PubChem.
HSF-1 act: increases HSF-1 driven luciferase reporter signal; NIH3T3-HGL HSF-1 luciferase reporter, MG132, 8 h; 100% = twice DMSO control signal; activation, % at 9 µM; hit rate 1.7% among 300,000; AID 504408;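 active means mean replicate activation of at least 50% with a set share of replicates each reaching 50%; inconclusive means only one of those two conditions met; inactive means mean below 50% and too few replicates reaching it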;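 further: 0% = median of the neutral control wells and 100% = twice that signal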
Wnt act: activators of Wnt/beta-catenin signaling; Wnt/beta-catenin reporter cell assay, activator, plate reader; activation, % at 9.35 µM; hit rate 1.2% among 300,000; in the data active means activation above about 30%, passing the limit was not always enough; inconclusive means no clear call, values can overlap the other calls;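 further: 0% = neutral control wells and 100% = positive control wells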
MITF act: MITF TRPM1 promoter activation in melanoma cells; SK-MEL-5 TRPM1-promoter luciferase, 24 h; % of positive control, neutral wells = 0; activation, % at 12.5 µM; hit rate 0.75% among 300,000;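 active means mean activation of at least 80% with every replicate also reaching 80%; inconclusive means mean reaches 80% but some replicate falls short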;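 further: 0% = neutral control wells and 100% = parthenolide positive control wells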
SR-BI DiI inh: inhibitors of mouse SR-BI mediated HDL lipid uptake. inhibition, % at 12.5 µM. Q61009. hit rate 0.96% among 320,000. ldlA[mSR-BI] CHO cells, DiI-HDL uptake fluorescence, 3 h;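 active means mean replicate inhibition of at least 70% and a set share of replicates each scoring 70 or more; inconclusive means meets just one of the two criteria; inactive means fails both criteria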;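 further: 0% = median of neutral control wells and 100% = median of positive control wells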
Target sequence (Q61009 whole entry, looked up): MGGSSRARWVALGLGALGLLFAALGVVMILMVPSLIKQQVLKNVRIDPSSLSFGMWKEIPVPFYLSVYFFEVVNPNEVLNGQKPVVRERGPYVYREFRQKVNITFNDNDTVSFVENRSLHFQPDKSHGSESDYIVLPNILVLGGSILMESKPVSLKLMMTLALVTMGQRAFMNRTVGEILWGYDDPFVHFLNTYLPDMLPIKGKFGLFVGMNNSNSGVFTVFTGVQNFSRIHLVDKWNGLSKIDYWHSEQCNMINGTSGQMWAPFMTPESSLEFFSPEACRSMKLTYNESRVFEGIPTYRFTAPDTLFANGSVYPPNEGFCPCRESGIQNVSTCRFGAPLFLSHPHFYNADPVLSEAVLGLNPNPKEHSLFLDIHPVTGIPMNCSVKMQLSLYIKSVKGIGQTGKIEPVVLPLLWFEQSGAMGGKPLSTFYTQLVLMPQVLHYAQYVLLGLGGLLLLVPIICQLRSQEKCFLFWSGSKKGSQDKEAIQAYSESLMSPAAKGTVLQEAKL
SR-BI DiI-HDL act: enhances SR-BI lipid uptake from DiI-HDL; CHO ldlA[mSR-BI] cells, DiI-HDL uptake fluorescence, 3 h; 100 = double the neutral-control signal; activation, % at 12.5 µM; hit rate 0.096% among 320,000; AID 504775;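 active means mean replicate activation of at least 60% and every replicate at or above 60%; inconclusive means mean or all-replicate condition met, but not both; inactive means mean below 60% and not all replicates reaching 60%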;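 further: 0% = median plate neutral-control signal and 100% = twice that signal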
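System: CHO ldlA[mSR-BI] cells / Medium: HEPES-buffered (25 mM, pH 7.4) F12 plus 0.5% BSA / Probe or stimulus: labelled HDL, 10 µg/mL / Doses: single compound concentration, delivered by pin transfer / Schedule: 3 h, 37 °C / Measured by: DiI fluorescence, bottom read / Measure: cell-associated DiI fluorescence as measure of HDL uptake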
* hit, by the source's call; ? = inconclusive; . = no result shown. Rows were chosen to be rich in hits. Some 3.6% of all compounds tested hit in one or more screens of this group.

SMILES	HSF-1 act	Wnt act	MITF act	SR-BI DiI inh	SR-BI DiI-HDL act
CCCCNC(=O)CSc1nc(Cc2ccccc2)nc2ccccc12	52*	-2	.	-14	14
Cc1ccc(O)c(C2=NCCNC(C(F)(F)F)=C2)c1	-9	-2	-12	-2	2
O=C(NCC1CCCO1)c1sc2ccccc2c1Cl (configuration not stated)	34	.	54	-37	37
Cc1cc(C(=O)CSc2nnc(N)s2)c(C)n1CCc1ccc(F)cc1	16	.	.	62	-62
COC(=O)[C@H]1[C@@H](O)[C@@]2(O)c3c(OC)cc(OC)cc3O[C@@]2(c2ccc(OC)cc2)[C@@H]1c1ccc(F)cc1	.	-27	.	.	.
N/N=C(/Cc1nc2ccccc2[nH]1)c1ccc([N+](=O)[O-])cc1	34	38*	25	40	-40
O=C(NC(=S)NCc1ccccc1)c1ccccc1	15	1	-103	-65	65*
COc1cc(/C=C(/C#N)c2ccc(F)cc2)ccc1Oc1ccc([N+](=O)[O-])cn1	-4	1	-9	85*	-85
CCOC(=O)c1ccc(N=c2sc(C(=O)OC)cc(=O)n2CCCN2CCOCC2)cc1	45	-21	4	-4	4
Nc1sc(-c2ccccc2)cc1C(=O)N1CCN(c2ccccc2)CC1	.	-1	.	.	.
COc1ccc(CNc2nc3ccccc3n2C)c(O)c1	45	?	93*	.	.
COc1ccc(NC(=O)NC(=O)c2ccccc2)cc1	39	52*	.	-16	16
Nc1nn2cc(-c3ccc(Br)cc3)nc2c2ccccc12	27	44*	55	.	.
Cc1cc(NC(=O)c2cccs2)n(-c2nc3ccccc3[nH]2)n1	-26	0	-30	93*	-93
O=C(/C=C/c1c(F)cccc1Cl)Nc1nc2ccccc2[nH]1	63*	37*	?	-2	2
Oc1ccccc1/C=N/NC(=S)NC1CC2CCC1C2 (configuration not stated)	34	23	43	76*	-76
O=C(O)c1c[nH]c2c([N+](=O)[O-])cccc2c1=O	.	-6	-10	-12	12
COc1ccc(NC(=O)Nc2cc3oc4ccccc4c3cc2OC)cc1	21	0	17	98*	-98
O=C(N/N=C\c1c(O)ccc2ccccc12)c1ccc(S(=O)(=O)N2CCCCC2)cc1	7	.	-75	143*	-143
O=C(Nc1nnc([C@@H]2C[C@H](O)[C@@H](CO)O2)s1)c1c(F)cccc1F	.	0	.	.	.
Cc1cc(NC(=O)OC(C)(C)C)c(-n2nnnc2C(C(=O)c2ccccc2)N2CCOCC2)cc1C (configuration not stated)	.	-1	.	.	.
Cc1[nH]c2ccccc2c1/C=N/Nc1ccccc1[N+](=O)[O-]	22	14	10	129*	-129
CN(C)CCC1(C2=CCCC2)CC/C(=C/c2ccc(Cl)cc2)C1=O (configuration not stated)	9	-1	13	10	-10
CC1(C)CC(=O)C2=C(C1)Nc1ccccc1NC2c1ccc2c(c1)OCO2 (configuration not stated)	8	44*	.	5	-5
CCOc1ccc(-c2nc3ccccc3c(=O)o2)cc1	55*	16	24	-10	10
SMILES	HSF-1 act	Wnt act	MITF act	SR-BI DiI inh	SR-BI DiI-HDL act
Cc1cc2cc(CCNC(=O)c3cccs3)c(=O)[nH]c2cc1C	58*	?	.	-5	5
Fc1ccc2nc(Nc3nc4cc5c(cc4s3)OCCO5)sc2c1	-25	.	85*	-1	1
Cc1ccc2[nH]c(-c3ccccc3)cc(=O)c2c1	-14	12	-12	-17	17
C=CS(=O)(=O)N[C@@H](CSSC[C@H](NS(=O)(=O)C=C)C(=O)OC)C(=O)OC	.	1	.	.	.
COC(=O)c1cc2c(ccn2-c2ccc(F)cc2)n1Cc1ccc(OC)cc1	48	.	10	68	-68
COc1ccc(-c2cccc(C(=O)Nc3ccccc3C)c2)cc1	10	1	-4	-42	42
O=C(NC1CCSc2ccccc21)c1ccccc1Cl (configuration not stated)	68*	-1	8	2	-2
CCN(C(=O)COC(=O)/C=C/c1cnc2ccccc2n1)c1ccccc1	.	9	-8	4	-4
CCc1ccc(C2=NN(S(C)(=O)=O)C(c3cccs3)C2)cc1 (configuration not stated)	70*	44*	.	-11	11
O=C1NC[C@H](CCCCN2C[C@H](Cc3ccccc3)N(CCc3ccccc3)C(=O)C2=O)N(CCC2CCCCC2)C1=O	.	-2	.	.	.
O=C1c2cccc3cc([N+](=O)[O-])cc(c23)C(=O)N1CCN1CCCC1	61*	1	-82	-5	5
FC(F)Oc1ccc(NC(=S)NNc2ccnc3cc(Cl)ccc23)cc1	-59	-3	-69	95*	-95
CCOC(=O)C1=C(C(=O)OCC)C2N(Cc3ccc(C#N)cc3)c3ccccc3[C@@]23C[C@@H](C(=O)OC)N(S(=O)(=O)c2ccc(C#N)cc2)C3=N1 (some centres not stated)	.	-5	.	.	.
COC(=O)c1ccc2nc(-c3ccc(Cl)cc3)c(Cc3ccsc3)n2c1	.	1	.	.	.
Cc1ccc(/C(N)=N/OC(=O)/C=C/c2ccccc2)cc1	35	-1	20	.	.
